Experimental data taken from ChEMBL document CHEMBL2390927, “Design, synthesis and antimicrobial evaluation of novel benzimidazole type of Fluconazole analogues and their synergistic effects with Chloromycin, Norfloxacin and Fluconazole” (2013).
≈ marks a conversion by molar mass, not a printed value.

Tests used:
[1] = tested on: Candida; test: Antifungal activity against Candida mycoderma after 24 hrs by two-fold serial dilution method; type: functional
Procedure, shortened: (§1)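 Spore suspension in sterile distilled water from one-day-old cultures on Sabouraud agar, final 1–5 × 10³ spore mL⁻¹. Compound stocks diluted in sterile RPMI 1640 as two-fold serial dilutions in microdilution plates. MIC is the lowest concentration completely inhibiting growth. Growth monitored visually and spectrophotometrically, in triplicate.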

[2] = tested on: Candida albicans; test: Antifungal activity against Candida albicans ATCC 76615 after 24 hrs by two-fold serial dilution method; type: functional; conditions: ATCC 76615, 24 h; procedure, shortened: as §1
[3] = tested on: Salmonella typhi; test: Antibacterial activity against Bacillus typhi after 24 hrs by two-fold serial dilution method; type: functional, Salmonella enterica subsp. enterica serovar Typhi; conditions: Salmonella enterica
Procedure, shortened: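 Two-fold serial dilution in 96-well plates following NCCLS; compounds dissolved in DMSO as stocks, then diluted in Mueller-Hinton broth; bacterial suspension adjusted with sterile saline to 1 × 10⁵ CFU; MIC taken as lowest concentration completely inhibiting growth, monitored visually and spectrophotometrically; DMSO-plus-inoculum well as solvent control; triplicate.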

[4] = tested on: Pseudomonas aeruginosa; test: Antibacterial activity against Pseudomonas aeruginosa ATCC 27853 after 24 hrs by two-fold serial dilution method; type: functional; conditions: ATCC 27853, 24 h
Procedure, shortened: (§2)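 MIC taken as the lowest concentration giving complete growth inhibition, by standard two-fold serial dilution in 96-well plates following NCCLS. Stocks in DMSO, diluted in Mueller–Hinton broth. Inoculum adjusted with sterile saline to 1 × 10⁵ CFU. DMSO with inoculum and no drug served as solvent control. Growth read visually and spectrophotometrically, in triplicate.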

[5] = tested on: Escherichia coli; test: Antibacterial activity against Escherichia coli JM109 after 24 hrs by two-fold serial dilution method; type: functional; conditions: JM109, 24 h
[6] = tested on: Bacillus; test: Antibacterial activity against Bacillus proteus ATCC 13315 after 24 hrs by two-fold serial dilution method; type: functional; conditions: ATCC 13315, 24 h; procedure, shortened: as §2
[7] = tested on: Micrococcus luteus; test: Antibacterial activity against Micrococcus luteus ATCC 4698 after 24 hrs by two-fold serial dilution method; type: functional; conditions: ATCC 4698, 24 h; procedure, shortened: as §2
[8] = tested on: Bacillus subtilis; test: Antibacterial activity against Bacillus subtilis ATCC 21216 after 24 hrs by two-fold serial dilution method; type: functional; conditions: ATCC 21216, 24 h; procedure, shortened: as §2
[9] = tested on: Staphylococcus aureus; test: Antibacterial activity against methicillin-resistant Staphylococcus aureus N315 after 24 hrs by two-fold serial dilution method; type: functional; conditions: N315, 24 h
[10] = tested on: Staphylococcus aureus; test: Antibacterial activity against Staphylococcus aureus ATCC 6538 after 24 hrs by two-fold serial dilution method; type: functional; conditions: ATCC 6538, 24 h
[11] = tested on: Aspergillus flavus; test: Antifungal activity against Aspergillus flavus after 24 hrs by two-fold serial dilution method; type: functional; procedure, shortened: as §1
[12] = tested on: Cyberlindnera jadinii; test: Antifungal activity against Candida utilis after 24 hrs by two-fold serial dilution method; type: functional; conditions: Williopsis jadinii; procedure, shortened: as §1
[13] = tested on: Saccharomyces cerevisiae; test: Antifungal activity against Saccharomyces cerevisiae after 24 hrs by two-fold serial dilution method; type: functional; procedure, shortened: as §1

Structure (SMILES) | MIC [1] | MIC [2] | MIC [3] | MIC [4] | MIC [5] | MIC [6] | MIC [7] | MIC [8] | MIC [9] | MIC [10] | MIC [11] | MIC [12] | MIC [13]
CCCCCCCCCCCCN(Cc1nc2ccccc2[nH]1)c1ccc(C)cc1 | 16 µg/mL (≈ 39.4 µM) | 64 µg/mL (≈ 158 µM) | 64 µg/mL (≈ 158 µM) | 128 µg/mL (≈ 316 µM) | 128 µg/mL (≈ 316 µM) | 64 µg/mL (≈ 158 µM) | 64 µg/mL (≈ 158 µM) | 128 µg/mL (≈ 316 µM) | 128 µg/mL (≈ 316 µM) | 64 µg/mL (≈ 158 µM) | 64 µg/mL (≈ 158 µM) | 32 µg/mL (≈ 78.9 µM) | 64 µg/mL (≈ 158 µM)
FC(F)(F)c1cccc(NCc2nc3ccccc3[nH]2)c1 | 16 µg/mL (≈ 54.9 µM) | 32 µg/mL (≈ 110 µM) | 32 µg/mL (≈ 110 µM) | 64 µg/mL (≈ 220 µM) | 32 µg/mL (≈ 110 µM) | 16 µg/mL (≈ 54.9 µM) | 32 µg/mL (≈ 110 µM) | 32 µg/mL (≈ 110 µM) | 16 µg/mL (≈ 54.9 µM) | 16 µg/mL (≈ 54.9 µM) | 16 µg/mL (≈ 54.9 µM) | 32 µg/mL (≈ 110 µM) | 32 µg/mL (≈ 110 µM)
Fc1ccccc1NCc1nc2ccccc2[nH]1 | 32 µg/mL (≈ 133 µM) | 32 µg/mL (≈ 133 µM) | 64 µg/mL (≈ 265 µM) | 128 µg/mL (≈ 531 µM) | 32 µg/mL (≈ 133 µM) | 64 µg/mL (≈ 265 µM) | 64 µg/mL (≈ 265 µM) | 32 µg/mL (≈ 133 µM) | 32 µg/mL (≈ 133 µM) | 16 µg/mL (≈ 66.3 µM) | 32 µg/mL (≈ 133 µM) | 64 µg/mL (≈ 265 µM) | 32 µg/mL (≈ 133 µM)
Cc1ccc(N(Cc2nc3ccccc3[nH]2)Cc2ccccc2Cl)cc1 | 32 µg/mL (≈ 88.4 µM) | 32 µg/mL (≈ 88.4 µM) | 64 µg/mL (≈ 177 µM) | 32 µg/mL (≈ 88.4 µM) | 32 µg/mL (≈ 88.4 µM) | 32 µg/mL (≈ 88.4 µM) | 128 µg/mL (≈ 354 µM) | 64 µg/mL (≈ 177 µM) | 128 µg/mL (≈ 354 µM) | 64 µg/mL (≈ 177 µM) | 32 µg/mL (≈ 88.4 µM) | 32 µg/mL (≈ 88.4 µM) | 64 µg/mL (≈ 177 µM)
Fc1ccc(NCc2nc3ccccc3[nH]2)c(F)c1 | 32 µg/mL (≈ 123 µM) | 64 µg/mL (≈ 247 µM) | 32 µg/mL (≈ 123 µM) | 64 µg/mL (≈ 247 µM) | 16 µg/mL (≈ 61.7 µM) | 16 µg/mL (≈ 61.7 µM) | 64 µg/mL (≈ 247 µM) | 32 µg/mL (≈ 123 µM) | 64 µg/mL (≈ 247 µM) | 16 µg/mL (≈ 61.7 µM) | 64 µg/mL (≈ 247 µM) | 32 µg/mL (≈ 123 µM) | 32 µg/mL (≈ 123 µM)
Clc1ccc(NCc2nc3ccccc3[nH]2)cc1 | 64 µg/mL (≈ 248 µM) | 64 µg/mL (≈ 248 µM) | 128 µg/mL (≈ 497 µM) | 128 µg/mL (≈ 497 µM) | 32 µg/mL (≈ 124 µM) | 64 µg/mL (≈ 248 µM) | 32 µg/mL (≈ 124 µM) | 64 µg/mL (≈ 248 µM) | 32 µg/mL (≈ 124 µM) | 64 µg/mL (≈ 248 µM) | 64 µg/mL (≈ 248 µM) | 32 µg/mL (≈ 124 µM) | 64 µg/mL (≈ 248 µM)
O=C(N[C@H](CO)[C@H](O)c1ccc([N+](=O)[O-])cc1)C(Cl)Cl [CHLORAMPHENICOL] |  |  | 32 µg/mL (≈ 99 µM) |  |  | 32 µg/mL (≈ 99 µM) | 8 µg/mL (≈ 24.8 µM) | 32 µg/mL (≈ 99 µM) |  | 8 µg/mL (≈ 24.8 µM) |  |  | 
CCn1cc(C(=O)O)c(=O)c2cc(F)c(N3CCNCC3)cc21 [NORFLOXACIN] |  |  | 1 µg/mL (≈ 3.13 µM) | 1 µg/mL (≈ 3.13 µM) | 1 µg/mL (≈ 3.13 µM) | 4 µg/mL (≈ 12.5 µM) | 1 µg/mL (≈ 3.13 µM) | 2 µg/mL (≈ 6.26 µM) | 1 µg/mL (≈ 3.13 µM) | 8 µg/mL (≈ 25.1 µM) |  |  | 
CC(=O)c1cc2ccc(OCc3ccc(CN(Cc4nc5ccccc5[nH]4)c4ccc(C)cc4)cc3)cc2oc1=O | 128 µg/mL (≈ 235 µM) | 64 µg/mL (≈ 118 µM) | 128 µg/mL (≈ 235 µM) | 128 µg/mL (≈ 235 µM) | 128 µg/mL (≈ 235 µM) | 256 µg/mL (≈ 471 µM) | 128 µg/mL (≈ 235 µM) | 64 µg/mL (≈ 118 µM) | 64 µg/mL (≈ 118 µM) | 128 µg/mL (≈ 235 µM) | 64 µg/mL (≈ 118 µM) | 64 µg/mL (≈ 118 µM) | 32 µg/mL (≈ 58.9 µM)
Cc1ccc(N(Cc2nc3ccccc3[nH]2)Cc2ccc(Cl)cc2Cl)cc1 | 128 µg/mL (≈ 323 µM) | 64 µg/mL (≈ 161 µM) | 64 µg/mL (≈ 161 µM) | 64 µg/mL (≈ 161 µM) | 32 µg/mL (≈ 80.7 µM) | 32 µg/mL (≈ 80.7 µM) | 128 µg/mL (≈ 323 µM) | 32 µg/mL (≈ 80.7 µM) | 64 µg/mL (≈ 161 µM) | 64 µg/mL (≈ 161 µM) | 128 µg/mL (≈ 323 µM) | 64 µg/mL (≈ 161 µM) | 64 µg/mL (≈ 161 µM)
Fc1ccc(NCc2nc3ccccc3[nH]2)cc1 | 32 µg/mL (≈ 133 µM) | 64 µg/mL (≈ 265 µM) | 128 µg/mL (≈ 531 µM) | 64 µg/mL (≈ 265 µM) | 64 µg/mL (≈ 265 µM) | 32 µg/mL (≈ 133 µM) | 64 µg/mL (≈ 265 µM) | 32 µg/mL (≈ 133 µM) | 64 µg/mL (≈ 265 µM) | 32 µg/mL (≈ 133 µM) | 32 µg/mL (≈ 133 µM) | 32 µg/mL (≈ 133 µM) | 64 µg/mL (≈ 265 µM)
Cc1ccc(N(Cc2ccc([N+](=O)[O-])cc2)Cc2nc3ccccc3[nH]2)cc1 | 64 µg/mL (≈ 172 µM) | 128 µg/mL (≈ 344 µM) | 64 µg/mL (≈ 172 µM) | 64 µg/mL (≈ 172 µM) | 64 µg/mL (≈ 172 µM) | 64 µg/mL (≈ 172 µM) | 128 µg/mL (≈ 344 µM) | 64 µg/mL (≈ 172 µM) | 256 µg/mL (≈ 687 µM) | 32 µg/mL (≈ 85.9 µM) | 128 µg/mL (≈ 344 µM) | 64 µg/mL (≈ 172 µM) | 64 µg/mL (≈ 172 µM)
